Hits are enriched below; roughly 4.7% of the tested compounds scored in any of these assays.
697 NFkB inh – lowers PMA/ionomycin-induced NF-kB signal in 697 B cells; 697 B-cell NF-kB luciferase reporter, 16 h; inhibition, % at 4 µM; 0.33% of 330,000 active; AID 435022; in the data active means inhibition above about 35%
Mdm2-MdmX inh – disrupts the human Mdm2-MdmX interaction. O15151+Q00987. SaOS-2 split-luciferase Mdm2/MdmX complementation, luminescence. inhibition, % at 8 µM. 3% of 330,000 active. AID 485346;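 active means inhibition of at least 50% at 8 µM in the primary screen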
Target sequence (O15151 whole entry, looked up): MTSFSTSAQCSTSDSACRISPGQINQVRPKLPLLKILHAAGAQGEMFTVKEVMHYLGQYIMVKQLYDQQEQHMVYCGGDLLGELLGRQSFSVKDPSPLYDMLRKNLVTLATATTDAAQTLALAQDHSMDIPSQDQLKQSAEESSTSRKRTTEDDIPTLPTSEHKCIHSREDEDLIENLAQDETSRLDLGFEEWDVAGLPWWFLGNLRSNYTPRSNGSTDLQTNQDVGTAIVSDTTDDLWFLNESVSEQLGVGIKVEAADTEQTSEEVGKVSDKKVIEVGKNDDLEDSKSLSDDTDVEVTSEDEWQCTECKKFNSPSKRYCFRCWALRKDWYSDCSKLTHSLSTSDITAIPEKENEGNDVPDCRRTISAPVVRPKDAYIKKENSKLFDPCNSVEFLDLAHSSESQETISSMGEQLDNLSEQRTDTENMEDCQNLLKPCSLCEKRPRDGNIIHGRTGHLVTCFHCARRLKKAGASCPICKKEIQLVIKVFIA
Target sequence (Q00987 whole entry, looked up): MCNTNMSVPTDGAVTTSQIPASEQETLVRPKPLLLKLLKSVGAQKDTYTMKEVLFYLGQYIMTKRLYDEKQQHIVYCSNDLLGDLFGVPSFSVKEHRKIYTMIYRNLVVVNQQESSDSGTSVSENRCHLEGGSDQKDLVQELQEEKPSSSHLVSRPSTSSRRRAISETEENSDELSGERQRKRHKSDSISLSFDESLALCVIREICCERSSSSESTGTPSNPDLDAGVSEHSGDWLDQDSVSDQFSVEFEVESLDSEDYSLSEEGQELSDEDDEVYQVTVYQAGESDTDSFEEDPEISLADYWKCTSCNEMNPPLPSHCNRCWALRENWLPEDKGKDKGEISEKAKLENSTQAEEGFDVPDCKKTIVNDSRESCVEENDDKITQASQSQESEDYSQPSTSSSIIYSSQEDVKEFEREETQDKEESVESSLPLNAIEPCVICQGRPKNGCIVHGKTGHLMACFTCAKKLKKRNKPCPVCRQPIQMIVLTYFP
IMP-1 inhibitor – inhibitors of Pseudomonas aeruginosa IMP-1 metallo-beta-lactamase; purified IMP-1, nitrocefin hydrolysis, epi-absorbance fluorescence; inhibition, % at 5.6 µM; 0.45% of 290,000 active; AID 1556;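 active means inhibition above the mean plus 3 SD of all compounds in the same screening run, cut at about 4.5% in these data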;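 further: 0% = IMP-1 with DMSO and 100% = DMSO wells lacking enzyme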
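system = purified recombinant IMP-1 beta-lactamase | amount = 0.2 nM IMP-1, as dispensed | medium = HEPES buffer pH 7.1 with ZnSO4 and Brij 35 | times = 25 °C, 15 min preincubation, 25 min reaction | detection = plate fluorescence quenching by hydrolysis product, ex 480/em 530 nm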
aSyn UTR inh – MLPCN primary screen, SNCA 5' untranslated region; AID 1813; 0.82% of 300,000 active; alpha-synuclein 5'UTR reporter, inhibitor activity; inhibition, % (tested at 7.5 µM); in the data active means inhibition above about 60%;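 further: H4 neuroglioblastoma cells stably carrying SNCA 5'UTR luciferase fusion; 0% = DMSO wells and 100% = positive control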
VIM-2 inhibitor – inhibitors of Pseudomonas aeruginosa VIM-2 metallo-beta-lactamase | AID 1527 | 0.89% of 290,000 active | purified VIM-2, nitrocefin hydrolysis, epi-absorbance fluorescence | inhibition, % at 5.6 µM;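 active means inhibition above the mean of all tested compounds plus 3 SD, cutoff set per screening run, cut at about 7.5% in these data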;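 further: red hydrolysis product quenches plate fluorescence so inhibitors raise well fluorescence; 0% = enzyme with DMSO and 100% = DMSO without enzyme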
Jurkat NFkB inh – lowers PMA/ionomycin-induced NF-kB signal in Jurkat cells; 0.53% of 330,000 active; PMA/ionomycin-induced NF-kB luciferase reporter, luminescence; inhibition, % at 4 µM; in the data active means inhibition above about 50%
Mdm2-MdmX conf – human Mdm2/MdmX binding inhibition, confirmed | shares compounds with Mdm2-MdmX inh | luminescent assay | inhibition, % at 8 µM | 55% of 10,000 active; in the data active means inhibition above about 40%
Full FLuc ctr – inhibits full-length luciferase, flagging false Mdm2/MdmX hits; shares compounds with Mdm2-MdmX inh; SaOS-2 full-length luciferase counterscreen, luminescence; inhibition, % at 8 µM; 77% of 6,200 active;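 active means mean inhibition at 8 µM reaching about 37%, which flags the compound as non-specific, limit read from the data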;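 further: p53-null SaOS-2 cells with luciferase driven by a doxycycline-inducible promoter; compound on cells about two nights before reading with doxycycline added after day one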
Starred values were filed as active, the others as inactive.

For COCCNc1c2c(c(C#N)c3nc4ccccc4n13)CCCC2 the results were 697 NFkB inh 3, Mdm2-MdmX inh -9, IMP-1 inhibitor -4, aSyn UTR inh 20, VIM-2 inhibitor 8 and Jurkat NFkB inh 0.
CCN(CCCNC(=O)C1CCC(=O)N1Cc1ccccc1Cl)c1cccc(C)c1 (configuration not stated) was read as 697 NFkB inh -17, Mdm2-MdmX inh -5, IMP-1 inhibitor -3, aSyn UTR inh 24, VIM-2 inhibitor -4 and Jurkat NFkB inh -33.
Screening COC(=O)c1ccc2nc(NC(=O)CCS(=O)(=O)c3ccccc3)sc2c1 returned 697 NFkB inh 13, Mdm2-MdmX inh 91*, IMP-1 inhibitor -1, aSyn UTR inh 21, VIM-2 inhibitor -3, Jurkat NFkB inh 4, Mdm2-MdmX conf 68* and Full FLuc ctr 27.
`O=C(OCC(=O)N1CCCC1=O)C1CCN(S(=O)(=O)c2c(Cl)cccc2Cl)CC1` gave 697 NFkB inh -41, Mdm2-MdmX inh -22, IMP-1 inhibitor 0, aSyn UTR inh -8, VIM-2 inhibitor -1 and Jurkat NFkB inh -15.
Cc1[nH]nc2ncc(C(=O)c3cc(F)ccc3O)cc12 was read as 697 NFkB inh 17, Mdm2-MdmX inh 52*, IMP-1 inhibitor -3, aSyn UTR inh 31, VIM-2 inhibitor -2, Jurkat NFkB inh 18, Mdm2-MdmX conf 35 and Full FLuc ctr 61*.
For CCOC(=O)CN(C(=O)COC(=O)C1=NNC(=O)CC1)c1ccc(F)cc1 the results were 697 NFkB inh 25, Mdm2-MdmX inh 8 and Jurkat NFkB inh 1.
For CCCn1ncc(CN2CCC(C(=O)Nc3cccc(-c4cccc(F)c4)c3)CC2)c1C the results were 697 NFkB inh -15, Mdm2-MdmX inh 87*, IMP-1 inhibitor 2, aSyn UTR inh -11, VIM-2 inhibitor 4, Jurkat NFkB inh 10, Mdm2-MdmX conf 46* and Full FLuc ctr 71*.
CN1C(=O)/C(=C/c2ccc(OCc3ccc(F)cc3)cc2)NC1=S was read as 697 NFkB inh -24, Mdm2-MdmX inh 27, IMP-1 inhibitor -5, aSyn UTR inh -19, VIM-2 inhibitor -3 and Jurkat NFkB inh -13.
`CCN(CC)CCN(C(=O)/C=C/c1cccs1)c1nc2ccc(F)cc2s1` gave 697 NFkB inh -4, Mdm2-MdmX inh 52*, IMP-1 inhibitor -4, aSyn UTR inh -56, VIM-2 inhibitor -4, Jurkat NFkB inh -19 and Mdm2-MdmX conf 20.
Screening O=C(Nc1ccc(-c2nc3ncccc3o2)cc1)c1ccc([N+](=O)[O-])o1 returned 697 NFkB inh -45, Mdm2-MdmX inh 55*, IMP-1 inhibitor -3, aSyn UTR inh 100*, VIM-2 inhibitor -5, Jurkat NFkB inh 40, Mdm2-MdmX conf 49* and Full FLuc ctr 54*.
For C[C@@H]1CN([C@H](C)CO)C(=O)Cc2cc(NS(=O)(=O)c3ccc(Cl)cc3)ccc2O[C@H]1CN(C)Cc1ccc(C(F)(F)F)cc1 the results were 697 NFkB inh -13, Mdm2-MdmX inh 90*, Jurkat NFkB inh 1, Mdm2-MdmX conf 62* and Full FLuc ctr 55*.
`COc1cc(NS(=O)(=O)c2ccc(N/C=C(\C#N)c3nc4cc(Cl)ccc4o3)cc2)nc(OC)n1` gave 697 NFkB inh 1, Mdm2-MdmX inh 54*, IMP-1 inhibitor -7, aSyn UTR inh 31, VIM-2 inhibitor -2, Jurkat NFkB inh 15, Mdm2-MdmX conf 44* and Full FLuc ctr 35.
O=C(Nc1nc(-c2ccccc2)cs1)c1ccc2c(c1)S(=O)(=O)c1ccccc1C2=O was read as 697 NFkB inh 2, Mdm2-MdmX inh 74*, IMP-1 inhibitor -4, aSyn UTR inh -28, VIM-2 inhibitor -1, Jurkat NFkB inh 8 and Mdm2-MdmX conf 4.
COc1ccc(Cc2nc3ccc(C(=O)N4CCCCC4CCO)cc3o2)cc1 (configuration not stated) was read as 697 NFkB inh -16, Mdm2-MdmX inh 2, IMP-1 inhibitor 0, aSyn UTR inh 7, VIM-2 inhibitor -4 and Jurkat NFkB inh -14.
`COc1ccccc1NC(=O)N1CCN(c2ccc3nncn3n2)CC1` gave 697 NFkB inh 17, Mdm2-MdmX inh 23, IMP-1 inhibitor -2, aSyn UTR inh 12, VIM-2 inhibitor -1 and Jurkat NFkB inh 4.
`CC(=O)Nc1cc(NC(C)=O)cc(C(=O)NCC2(N3CCOCC3)CCCCC2)c1` gave 697 NFkB inh 14, Mdm2-MdmX inh 12 and Jurkat NFkB inh -12.
For Cc1cn([C@@H](CCCCNC(=O)OC(C)(C)C)C(=O)NCCCCCCCCCCC(=O)N2CCN(C(=O)OC(C)(C)C)CC2)nn1 the results were 697 NFkB inh -59, Mdm2-MdmX inh 33 and Jurkat NFkB inh 33.
`O=C(COC(=O)c1c2c(nc3ccccc13)/C(=C\c1cccs1)CCC2)Nc1ccccc1` gave 697 NFkB inh -26, Mdm2-MdmX inh 52*, IMP-1 inhibitor 0, aSyn UTR inh -23, VIM-2 inhibitor -2, Jurkat NFkB inh 0 and Mdm2-MdmX conf 11.
Screening O=C(C[n+]1cnn(CC(=O)c2ccc(Cl)cc2Cl)c1)c1ccc([N+](=O)[O-])cc1 returned IMP-1 inhibitor -1, aSyn UTR inh 17 and VIM-2 inhibitor -1.
`COc1ccc(C(=O)O/N=C(\N)c2ccccc2)cc1OC` gave 697 NFkB inh -156, Mdm2-MdmX inh 62*, IMP-1 inhibitor -4, aSyn UTR inh -180, VIM-2 inhibitor -3, Jurkat NFkB inh -52 and Mdm2-MdmX conf -10.
CCN(CC)C(=O)[C@H]1C[C@H](CC(=O)NCC23CC4CC(CC(C4)C2)C3)C(=O)N2CCc3c([nH]c4cc(-c5ccco5)ccc34)[C@]12C was read as 697 NFkB inh 14, Mdm2-MdmX inh 84*, Mdm2-MdmX conf 56* and Full FLuc ctr 71*.
For COc1ccc(NC(=O)CN2CCN(Cc3ccc4c(c3)OCO4)CC2)cc1OC the results were 697 NFkB inh 9, Mdm2-MdmX inh -21, IMP-1 inhibitor -3, aSyn UTR inh 16, VIM-2 inhibitor -2 and Jurkat NFkB inh 12.
For O=C1[C@H]2[C@@H](c3ccc(F)cc3)N3C(=O)N(c4ccc(Br)cc4)C(=O)[C@@]3(Cc3ccc(Cl)cc3)[C@H]2C(=O)N1C1CCCCC1 the results were 697 NFkB inh 16, Mdm2-MdmX inh 85*, IMP-1 inhibitor -5, aSyn UTR inh 2, VIM-2 inhibitor -3, Jurkat NFkB inh 19, Mdm2-MdmX conf 94* and Full FLuc ctr 28.
For COc1ccccc1C(=O)N/N=C/c1ccc2c(c1)OCO2 the results were 697 NFkB inh -50, Mdm2-MdmX inh -21, IMP-1 inhibitor -2, aSyn UTR inh -173, VIM-2 inhibitor -2 and Jurkat NFkB inh -71.
COc1ccc(NC(=O)Cn2nnc(C(=O)NCc3ccccc3)c2N)cc1Cl was read as 697 NFkB inh 15, Mdm2-MdmX inh 26, IMP-1 inhibitor 1, aSyn UTR inh 21, VIM-2 inhibitor -1 and Jurkat NFkB inh -3.

Bioassay records deposited in PubChem BioAssay by several laboratories.
